LMPTP inh: LMPTP phosphatase inhibitors, primary screen, biochemical, fluorescence intensity, uHTS; recombinant LMPTP-A, OMFP fluorogenic substrate; inhibition, % at 20 µM; actives 0.22% (n = 360,000);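 active means compounds that cut the enzyme signal by at least half of the control window in the single-dose screen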
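Material: LMPTP-A; amount: 0.625 nM enzyme; doses: single 20 µM dose; times: reaction 50 min, room temperature, dark; technique: fluorescence intensity of OMFP turnover product; benchmarks: no-enzyme and uninhibited controls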
STEP inh: STEP phosphatase inhibitors, primary screen, biochemical, fluorescence intensity, uHTS | Tyrosine-protein phosphatase non-receptor type 5 (Homo sapiens), P54829 | recombinant STEP, OMFP fluorogenic substrate | inhibition, % at 20 µM | actives 0.25% (n = 360,000) | AID 588621, 2011;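 active means inhibition at 20 µM, scaled per plate between control wells, above about 37%, limit read from the data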
Target sequence (P54829 whole entry, looked up): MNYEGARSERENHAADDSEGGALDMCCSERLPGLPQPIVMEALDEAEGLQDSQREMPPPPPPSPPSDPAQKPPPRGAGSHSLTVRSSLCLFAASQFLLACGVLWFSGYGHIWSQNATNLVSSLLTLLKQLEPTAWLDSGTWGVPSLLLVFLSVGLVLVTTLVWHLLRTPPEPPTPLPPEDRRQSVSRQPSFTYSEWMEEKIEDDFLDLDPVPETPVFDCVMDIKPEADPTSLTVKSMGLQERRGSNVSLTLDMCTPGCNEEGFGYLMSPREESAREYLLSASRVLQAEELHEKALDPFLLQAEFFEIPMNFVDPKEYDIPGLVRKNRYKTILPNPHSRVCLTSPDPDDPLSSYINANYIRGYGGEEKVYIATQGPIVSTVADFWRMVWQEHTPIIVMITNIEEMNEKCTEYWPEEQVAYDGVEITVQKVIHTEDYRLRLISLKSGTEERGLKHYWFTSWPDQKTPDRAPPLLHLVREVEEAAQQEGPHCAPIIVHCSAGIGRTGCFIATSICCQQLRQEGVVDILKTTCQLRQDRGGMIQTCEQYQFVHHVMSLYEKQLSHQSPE
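Material: STEP (striatal-enriched tyrosine phosphatase) enzyme, cell-free | Medium: 50 mM Bis-Tris pH 6.0 with 2.5 mM DTT and 0.005% Tween 20 | Read-out: Percent inhibition scaled to no-enzyme and uninhibited-enzyme controls, plate-pattern corrected | Signal: Fluorescence read at 480 nm ex / 540 nm em | Times: 20 min reaction, room temperature, in the dark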
Scp1 inh: Scp-1 phosphatase inhibitors, primary screen, biochemical, colorimetric, uHTS; inhibition, % at 20 µM; Recombinant Scp1, phosphopeptide, malachite green phosphate absorbance; actives 0.88% (n = 340,000); Carboxy-terminal domain RNA polymerase II polypeptide A small phosphatase 1 (Homo …;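 active means inhibition above about 50% at 20 µM, limit read from the data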
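Assay system: SCP-1 catalytic fragment, aa 76-261 | Buffer or medium: Tris acetate buffer pH 5.5 with MgCl2 and Tween-20 | Compound: One concentration, 20 µM, with 1.0% DMSO | Also added: Phospho 17-mer peptide substrate | Signal: Absorbance at 630 nm | Incubation: 45 min enzyme reaction at room temperature | Measure: % inhibition of SCP-1 phosphate liberation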
SUMO1-SIM PPI: modulators of SUMO1 protein-protein interactions, primary screen, biochemical, uHTS | actives 0.33% (n = 360,000) | inhibition, % at 20 µM | SUMO1 binding to a labelled peptide, TR-FRET, 1 h | Small ubiquitin-related modifier 1 (Homo sapiens), P63165; in the data active means inhibition above about 37%
DNMT1 inh: human DNMT1 methyltransferase inhibitors, primary screen, biochemical, molecular beacon, fluorescence, HinP1I cleavage, uHTS | DNA (cytosine-5)-methyltransferase 1 (Homo sapiens), P26358 | inhibition (reported as % activation of signal), % at 10 µM | actives 0.83% (n = 360,000) | AID 588458, 2011; in the data active means inhibition above about 50%
CSN inh: inhibitors of CSN-mediated cullin deneddylation, primary screen, biochemical, fluorescence polarization, uHTS; Purified CSN, SCF-Nedd8-OG deneddylation; inhibition, % at 12.5 µM; actives 0.38% (n = 360,000); AID 651999, 2013;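 active means pattern-corrected inhibition above about 35%, with an unprinted fluorescence ratio check between 0.5 and 1.5, limit read from the data, passing the limit was not always enough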
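assay system = purified human Csn5 enzyme expressed in HEK293T cells | amount = 0.24 nM enzyme | buffer or medium = Tris/NaCl/DTT buffer, pH 7.5 | reagent = 10 nM SCFSkp2-Nedd8OG | compound = one concentration, 12.5 µM, 0.25% DMSO | times = 90 min reaction at room temperature | signal = FP | read-out basis = % inhibition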
STEP conf: STEP phosphatase inhibitor hit confirmation, biochemical, fluorescence intensity, single concentration; shares compounds with STEP inh; recombinant STEP, OMFP fluorogenic substrate; inhibition, % at 20 µM; actives 32% (n = 520); AID 623866, 2012; call rule not given here
A number is an active result; – = inactive; · = no result shown. Shown are actives, neighbours in structure and some others; about 1.9% of the full set was active somewhere.

SMILES | LMPTP inh | STEP inh | Scp1 inh | SUMO1-SIM PPI | DNMT1 inh | CSN inh | STEP conf
CCOc1cc2c(C#N)c(N3CCCC3)nc(N)c2c(N)n1 | – | – | – | – | – | – | ·
C=C(C)COc1ccc2c(CC)cc(=O)oc2c1 | – | 118.0 | – | – | – | – | –
Cc1cccc(N2CCN(C(=O)CCNS(=O)(=O)c3ccc4c(c3)oc(=O)n4C)CC2)c1C | – | 74 | – | – | – | – | –
COc1ccc(N(C(=O)C(C)C)S(=O)(=O)c2cccs2)cc1 | – | 44 | – | – | – | – | –
Cc1csc2ncc(C(=O)N3CCc4ccccc43)c(=O)n12 | – | – | – | – | – | – | ·
COc1ccc(NC(=S)N2CCN(c3ncccn3)CC2)c(OC)c1 | – | 85.4 | – | – | – | – | –
COC(=O)C1=C(CS(=O)(=O)c2ccc(Cl)cc2)NC(=O)NC1c1ccc(O)cc1 (stereo not drawn) | – | 93 | – | – | – | – | –
Nc1c(C(=O)N/N=C/c2ccc([N+](=O)[O-])cc2)cnn1-c1ccccc1 | – | 52 | – | – | – | – | –
O=C(O)c1ccc(Nc2nc3ccccc3nc2NS(=O)(=O)c2cccs2)cc1 | – | – | – | – | – | – | ·
Cc1ccc2nc(Nc3ccc(F)cc3)c3nncn3c2c1 | – | 45 | – | – | – | – | –
COc1ccccc1C=C1SC(=S)NC1=O | – | – | – | – | – | – | ·
CCNc1nc(NC(N)=S)nc(NC(C)(C)C)n1 | – | 37 | – | – | – | – | –
O=C(/C=C/c1ccccc1Cl)N1CCN(c2ncccn2)CC1 | – | 67.6 | – | – | – | – | –
COc1ccc(NC(=S)NCCCN2CCCC2=O)c(OC)c1 | – | 46 | – | – | – | – | –
CN(C)c1ccc(S(=O)(=O)N2CCCCC2)cc1NC(=O)CN1C(=O)NC2(CCCC2)C1=O | – | – | – | – | – | – | ·
O=C1[C@@H]2[C@@H]3C[C@@H]([C@H]4ON=C(c5ccc(Cl)cc5)[C@@H]34)[C@@H]2C(=O)N1c1ccc2c(c1)OCO2 | – | 46 | – | – | – | – | –
Oc1ccc(C(=S)N2CCN(Cc3ccccc3)CC2)cc1 | – | 61.9 | – | – | – | – | –
COc1cc(NC(=S)N2CCN(C)CC2)c(OC)cc1Cl | – | 42.3 | – | – | – | – | 27.7
CCC(NC(=O)CCc1c(C)c2cc3c(C)c(C)oc3cc2oc1=O)C(=O)N[C@@H](Cc1ccccc1)C(=O)O (stereo partly drawn) | – | – | – | – | – | – | ·
O=C(c1cc(-c2ccccc2)nc2ccccc12)N1CCCC1 | – | – | – | – | – | – | ·
COCc1nc2oc3ccc(F)cc3c(=O)c2cc1C(=O)OC | – | – | – | – | – | – | ·
C#CCOCCOCCOCCNc1nc(N2CCN(C(=O)C([C@@H](C)O)n3cc([C@@H](N)CCCCN)nn3)CC2)nc(N2CCN(C(=O)[C@H](CCC(=O)O)n3cc([C@@H](N)[C@H](C)CC)nn3)CC2)n1 (stereo partly drawn) | – | – | – | – | – | – | ·
Cc1ccc(Cn2c(SCC(=O)Nc3cc(C)on3)nc3ccccc3c2=O)cc1 | – | 40.7 | – | – | – | – | –
Cc1csc(NC(=O)CCCC(=O)O)c1-c1nc2ccccc2s1 | – | 93 | – | – | – | – | –
Cc1ccc(/C=C2\C(=N)N3N=C(CC(=O)N4CCCCC4)SC3=NC2=O)cc1 | – | – | – | – | – | – | ·
COc1cccc(NC(=O)Nc2nnc(COCCO)s2)c1 | – | – | · | – | – | – | ·
COc1cc(C(=O)Nc2ccc3c(c2)Cc2ccccc2-3)cc(OC)c1OC | – | – | – | – | – | – | ·
CCN(CC)c1ccc2cc(C(C)=O)c(=O)oc2c1 | – | – | – | – | – | – | ·

Compound activity (PubChem)
